In experiment [1] the test system is Schistosoma mansoni. Put plainly: Incorporation of 1.1 M *10e6 [3H]uridine in hycanthone(HC) sensitive Schistosoma mansoni. It is filed as functional.
Experiment [2] deals with Mus musculus. The experiment in a line: In vivo antitumor activity against p-388 lymphocytic leukemia in mice at 1.50 mg/kg. In kind it is functional. As to conditions: dose 1.5 mg/kg. The method in brief:
(§1)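 Murine P388 lymphocytic leukemia model tested by the National Cancer Institute. Compound given once daily for 9 days; activity expressed as T/C.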

For experiment [3], the system named is Schistosoma mansoni. The experiment in a line: Incorporation of 5.5 M*10e6 [3H]uridine in hycanthone(HC) resistant Schistosoma mansoni. In kind it is functional. In outline:
(§2)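 Adult HC-resistant S. mansoni were treated in vitro, and [3H]uridine incorporation by the worms was measured. Values are % of control. Concentrations are given in M × 10^6.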

Experiment [4] has as its system Mus musculus. Put plainly: In vivo antitumor activity against p-388 lymphocytic leukemia in mice at 6.25 mg/kg. It is filed as functional. In outline:
as §1

Experiment [5] concerns Mus musculus. The experiment in a line: In vivo antitumor activity against p-388 lymphocytic leukemia in mice at 3.12 mg/kg. It is filed as functional. The method in brief: as §1
Experiment [6] has as its system Schistosoma mansoni. The experiment in a line: Incorporation of 5.5 M*10e6 [3H]uridine in hycanthone(HC) sensitive Schistosoma mansoni. In kind it is functional.
Experiment [7] concerns Schistosoma mansoni. Put plainly: Day 50% survival of worms in culture of HC sensitive Schistosoma mansoni. In kind it is functional.
Experiment [8] relates to Schistosoma mansoni. Put plainly: Incorporation of 1.1 M *10e6 [3H]uridine in hycanthone(HC) resistant Schistosoma mansoni. It is filed as functional. In outline:
as §2

The test system of experiment [9] is Nucleic Acid. The experiment in a line: In vitro binding of [3H]HC to calf thymus DNA was measured after 2 days. It is filed as nucleic-acid assay. As to conditions: Bos taurus. The method in brief: (§3)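 0.02 µCi of 3H-labelled drug was added to 50 µg calf thymus DNA in 20 µL of 0.1 M citrate-phosphate buffer, pH 7. Incubated 1.5 h at 37 °C in the dark, diluted to 0.1 mL saline and dialyzed against saline at 4 °C for up to 4 days. Duplicate 10 µL samples taken from inside the bags at intervals were counted directly, or after TCA precipitation.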

In experiment [10] the test system is Schistosoma mansoni. Put plainly: Incorporation of 0.7 M *10e6 [3H]uridine in hycanthone(HC) sensitive Schistosoma mansoni. In kind it is functional.
A short description of experiment [11]: (§4) Total radioactivity of [3H]HC was evaluated after 3 days. In kind it is functional. The method in brief:
(§5)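 3H-labelled drug (0.02 µCi) was mixed with 50 µg calf thymus DNA in 0.1 M citrate-phosphate buffer, pH 7, and incubated in the dark for 1.5 h at 37 °C. The mix was diluted in saline and dialysed against saline at 4 °C. Duplicate samples drawn from inside the bags at intervals up to 4 days were counted directly.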

The test system of experiment [12] is Nucleic Acid. Put plainly: In vitro binding of [3H]HC to calf thymus DNA. The settings on record: Bos taurus. It is filed as nucleic-acid assay. In outline: as §3
Experiment [13] has as its system Nucleic Acid. Put plainly: In vitro binding of [3H]HC to calf thymus DNA was measured after 2 hours. In kind it is nucleic-acid assay. The settings on record: Bos taurus. The method in brief: as §3
Experiment [14] concerns Schistosoma mansoni. The experiment in a line: Day 50% survival of worms in culture of HC resistant Schistosoma mansoni. In kind it is functional. In outline: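 Adult HC-resistant S. mansoni were exposed in vitro and kept in culture. The value is the day by which 50% of worms were dead. Cultures were ended at different times in different experiments. Concentrations are given in M × 10^6.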

For experiment [15], the system named is HeLa. Put plainly: Incorporation of 10e-5 M [3H]uridine in HeLa cells in absence of HC measured as as TCA precipitable radioactivity compared with non treated controls. It is filed as functional, cell-based. As to conditions: Homo sapiens. In outline:
(§6)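 HeLa cells (10^6 per duplicate tube) were exposed to drug for 1 h, washed three times with medium, then held 2 h in drug-free medium. [3H]uridine was added for 1 h. Cells were precipitated with 10% TCA, and precipitates were filter-collected and counted. Values are % TCA-precipitable radioactivity versus untreated controls.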

The test system of experiment [16] is Nucleic Acid. Put plainly: Binding of 5x 10e-4 M [3H]HC to HeLa DNA. In kind it is nucleic-acid assay. The settings on record: Homo sapiens. The method in brief:
(§7)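 HeLa cells exposed 1 h to [3H]-labelled drug, washed three times with saline, then held 30 min at 37 °C in drug-free medium. After a 2 h digestion at 37 °C, crude DNA was ethanol-precipitated, purified on a CsCl density gradient, dialyzed and reprecipitated. DNA was quantified by A260. An aliquot was treated with DNase, and DNase-sensitive radioactivity was expressed as drug molecules per base pair.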

Experiment [17] concerns Schistosoma mansoni. The experiment in a line: Incorporation of 1.4 M*10e6 [3H]uridine in hycanthone(HC) resistant Schistosoma mansoni. It is filed as functional. In outline:
as §2

Experiment [18] concerns HeLa. The experiment in a line: Incorporation of 10e-5 M [3H]uridine in HeLa cells in presence of HC measured as as TCA precipitable radioactivity compared with non treated controls. The settings on record: Homo sapiens. It is filed as functional, cell-based. In outline:
(§8)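 HeLa cells (10^6 per duplicate tube) were incubated 1 h with drug. [3H]uridine was then added and incubation continued 1 h with drug present. Cells were washed with cold saline and precipitated with 10% TCA. Precipitates were collected on glass filters, TCA-washed and counted. Values are % TCA-precipitable radioactivity versus untreated controls.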

Experiment [19] has as its system Nucleic Acid. The experiment in a line: Binding of 1x 10e-4 M [3H]HC to HeLa DNA. In kind it is nucleic-acid assay. As to conditions: Homo sapiens. The method in brief: as §7
Experiment [20] relates to Schistosoma mansoni. The experiment in a line: Incorporation of 1.4 M*10e6 [3H]uridine in hycanthone(HC) sensitive Schistosoma mansoni. In kind it is functional.
Experiment [21] deals with HeLa. The experiment in a line: Incorporation of [3H]uridine in HeLa cells after 2x10e-5 M HC measured as as TCA precipitable radioactivity compared with non treated controls. As to conditions: Homo sapiens.
The test system of experiment [22] is HeLa. Put plainly: Incorporation of 2*10e-5 M [3H]uridine in HeLa cells in presence of HC measured as as TCA precipitable radioactivity compared with non treated controls. In kind it is functional, cell-based. The settings on record: Homo sapiens. In outline: as §8
The nature of experiment [23]: Total radioactivity of [3H]HC was evaluated after 2 hr. In kind it is functional. In outline: as §5
Experiment [24] has as its system Nucleic Acid. The experiment in a line: In vitro binding of [3H]HC to calf thymus DNA was measured after 3 days. It is filed as nucleic-acid assay. As to conditions: Bos taurus. The method in brief: as §3
Experiment [25] relates to Nucleic Acid. Put plainly: In vitro binding of [3H]HC to calf thymus DNA after precipitation with alcohol and TCA was measured. In kind it is nucleic-acid assay. The settings on record: Bos taurus. The method in brief:
as §3

For experiment [26], the system named is Nucleic Acid. The experiment in a line: In vitro binding of [3H]HC to calf thymus DNA after precipitation with alcohol and TCA was measured after 2 day. The settings on record: Bos taurus. It is filed as nucleic-acid assay. In outline: as §3
The test system of experiment [27] is HeLa. Put plainly: Incorporation of 2*10e-5 M [3H]-uridine in HeLa cells in absence of HC measured as as TCA precipitable radioactivity compared with non treated controls. As to conditions: Homo sapiens. In kind it is functional, cell-based. In outline: as §6
Experiment [28] can be described thus: as §4. In kind it is functional. In outline:
as §5
This is another data set of the same source.

The test system of experiment [29] is Nucleic Acid. The experiment in a line: In vitro binding of [3H]HC to calf thymus DNA after precipitation with alcohol and TCA was measured after 4 day. It is filed as nucleic-acid assay. The settings on record: Bos taurus. In outline: as §3
A short description of experiment [30]: Total radioactivity of [3H]HC was evaluated after 2 hours. It is filed as functional. The method in brief:
as §5

The test system of experiment [31] is Nucleic Acid. The experiment in a line: In vitro binding of [3H]HC to calf thymus DNA after precipitation with alcohol and TCA was measured after 1 day. In kind it is nucleic-acid assay. The settings on record: Bos taurus. The method in brief:
as §3

Experiment [32] has as its system Mus musculus. Put plainly: In vivo antitumor activity against p-388 lymphocytic leukemia in mice at 60 mg/kg. It is filed as functional. The method in brief: as §1
Experiment [33] relates to Nucleic Acid. The experiment in a line: In vitro binding of [3H]HC to calf thymus DNA was measured after 1 day. It is filed as nucleic-acid assay. As to conditions: Bos taurus. The method in brief: as §3
The subject of experiment [34] is Nucleic Acid. The experiment in a line: Binding of 1x 10e-5 M [3H]HC to HeLa DNA. It is filed as nucleic-acid assay. The settings on record: Homo sapiens. In outline:
as §7

Experiment [35] relates to Nucleic Acid. The experiment in a line: In vitro binding of [3H]HC to calf thymus DNA was measured after 4 day. It is filed as nucleic-acid assay. As to conditions: Bos taurus. In outline: as §3
In experiment [36] the test system is Nucleic Acid. Put plainly: In vitro binding of [3H]HC to calf thymus DNA after precipitation with alcohol and TCA was measured after 2 hours. It is filed as nucleic-acid assay. As to conditions: Bos taurus. In outline:
as §3

The subject of experiment [37] is Nucleic Acid. The experiment in a line: In vitro binding of [3H]-HC to calf thymus DNA after precipitation with alcohol and TCA was measured after 3 days. The settings on record: Bos taurus. It is filed as nucleic-acid assay. In outline: as §3
Experiment [38] deals with Schistosoma mansoni. Put plainly: Incorporation of 5M*10e6 [3H]uridine in hycanthone(HC) sensitive Schistosoma mansoni. In kind it is functional.
Experiment [39] has as its system Schistosoma mansoni. The experiment in a line: Incorporation of 1 M *10e6 [3H]uridine in hycanthone(HC) sensitive Schistosoma mansoni. In kind it is functional.
Experiment [40] concerns Schistosoma mansoni. The experiment in a line: Incorporation of 5M*10e6 [3H]uridine in hycanthone(HC) resistant Schistosoma mansoni. It is filed as functional. In outline:
as §2

Experiment [41] deals with Schistosoma mansoni. The experiment in a line: Incorporation of 1 M *10e6 [3H]uridine in hycanthone(HC) resistant Schistosoma mansoni. In kind it is functional. The method in brief: as §2

Each structure is given as a SMILES string. Values joined by “and” are separate entries in the source; they are usually repeats but may differ in a detail not shown here. Identical values can stand only once. A value given as a limit tells only on which side of the number the result lay.

Consider `CCCNC(=O)OCc1ccc(NCCN(CC)CC)c2c(=O)c3ccccc3sc12`, for which the Control is on record as 40% in the experiment on Schistosoma mansoni [1], 56% with Schistosoma mansoni [3], 22% in the experiment on Schistosoma mansoni [6] and 100% with Schistosoma mansoni [8]. Further, the figures for the T/C in the experiment on Mus musculus [2], with Mus musculus [4] and in the experiment on Mus musculus [5] were 99%, 134% and 117%, respectively. The Effect in the experiment on Schistosoma mansoni [7] was >12 days and 10 days.

Take `CCN(CC)CCNc1ccc(CO)c2sc3ccccc3c(=O)c12` [HYCANTHONE]: the Radioactivity in the experiment on Nucleic Acid [9] amounted to 2300 c.p.m; in [11] it was 700 c.p.m; in the experiment on Nucleic Acid [12], 235000 c.p.m; with Nucleic Acid [13], 50000 c.p.m; in the experiment on HeLa [15] it was 88%; with HeLa [18], 32%. In addition, the Radioactivity in the experiment with HeLa [21] stood at 68%; with HeLa [22] it was 37%; in experiment [23], 100 c.p.m; with Nucleic Acid [24], 1600 c.p.m; in the experiment with Nucleic Acid [25], 350 c.p.m; in the experiment on Nucleic Acid [26] it was 275 c.p.m. In addition, the Radioactivity came out at 68% with HeLa [27]; 62 c.p.m in [28]; 200 c.p.m with Nucleic Acid [29]; 20500 c.p.m in [30]; 330 c.p.m in the experiment with Nucleic Acid [31]; 3460 c.p.m in the experiment with Nucleic Acid [33]. Besides, the Radioactivity is 1100 c.p.m with Nucleic Acid [35], 430 c.p.m in the experiment on Nucleic Acid [36] and 265 c.p.m with Nucleic Acid [37]. Further, the Control in the experiment on Schistosoma mansoni [10] amounted to 20%; in the experiment on Schistosoma mansoni [17], 98%; in the experiment on Schistosoma mansoni [20], 30%. Besides, the figures for the Effect with Schistosoma mansoni [14] and in the experiment on Schistosoma mansoni [7] were greater than 12 days and 7 days, respectively. Further, the Drug mol/base pair with Nucleic Acid [16] is 7e-07; in the experiment with Nucleic Acid [19] it was less than 4e-08; in the experiment with Nucleic Acid [34], less than 4e-08. This molecule displayed a T/C in the experiment on Mus musculus [32] of 165.

On to `CCN(CC)CCNc1ccc(COC(=O)Nc2ccccc2)c2sc3ccccc3c(=O)c12`, for which the Control is 7% in the experiment on Schistosoma mansoni [38], 18% in the experiment with Schistosoma mansoni [39], 32% with Schistosoma mansoni [40] and 33% in the experiment with Schistosoma mansoni [41]. Also, the values for the Effect with Schistosoma mansoni [14] and in the experiment on Schistosoma mansoni [7] were 12 days and 8 days, respectively. For the same molecule, the T/C in the experiment on Mus musculus [4] is reported as 111%.

(Values after ChEMBL document CHEMBL1124248, “Preparation and antischistosomal and antitumor activity of hycanthone and some of its congeners. Evidence for the mode of action of hycanthone” (1988).)
